Test results as given in ChEMBL document CHEMBL3994580, “A novel class of α-glucosidase and HMG-CoA reductase inhibitors from Ganoderma leucocontextum and the anti-diabetic properties of ganomycin I in KK-Ay mice” (Eur J Med Chem, 2017).
Active and inactive are the calls of the source. The calls are words filed in the database; no cut-off is given here.

Assays:
Mus musculus [1] = assay: Acute toxicity in mouse assessed as effect on behavior up to 3 g/kg, po up to 14 days; details: in vivo, 336 h
Mus musculus [2] = assay: Acute toxicity in mouse assessed as effect on sleep up to 3 g/kg, po up to 14 days; details: in vivo, 336 h
Mus musculus [3] = assay: Acute toxicity in mouse assessed as mortality up to […], po up to 14 days; type: organism-based; details: in vivo, 336 h
Mus musculus [4] = assay: Antidiabetic activity in KK-Ay diabetic mouse model assessed as reduction in blood glucose level after 4 hrs fasting at 1 to 5 mg/kg/day administered via oral gavage once daily measured on day 3 post dose; type: functional, organism-based
In short: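 KK-Ay mice on high-fat diet, gavaged once daily (1 or 5 mg/kg; rosiglitazone 10 mg/kg). Blood glucose monitored sequentially after 4 h fasting. Mean ± SEM, n = 8, compared with the KK-Ay model group.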

Mus musculus [5] = assay: Toxicity in KK-Ay diabetic mouse model assessed as decrease in body weight at 1 to 5 mg/kg/day administered via oral gavage once daily measured every 3 days post two weeks of compound treatment; type: organism-based; details: in vivo, 72 h
In short: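 In high-fat-fed KK-Ay mice gavaged once daily for 21 days, individual body weight and cage food consumption were recorded every 3 days. Mean ± SEM, n = 8.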

Mus musculus [6] = assay: Acute toxicity in mouse assessed as changes in nature of urine up to 3 g/kg, po up to 14 days; details: in vivo, 336 h
[7] = Inhibition of alpha-glucosidase in rat small intestinal mucosa assessed as reduction in glucose production using p-nitrophenyl alpha-D-glucopyranoside as substrate measured after 40 mins by glucose oxidase assay
In short: (§1)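 Rat small intestinal mucosa enzyme. Compound in DMSO mixed with substrate (maltose, sucrose or pNPG) and enzyme in 0.1 M phosphate buffer pH 6.9, incubated 40 min. Glucose released measured by glucose oxidase kit at 550 nm. Blank lacked enzyme, control lacked compound. Percent inhibition calculated from blank-corrected OD.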

Mus musculus [8] = assay: Hypolipidemic activity in KK-Ay diabetic mouse model assessed as reduction in serum NEFA level at 1 to 5 mg/kg/day administered via oral gavage once daily for 21 days; type: functional, organism-based
In short: (§2)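 Male KK-Ay mice (8 weeks old) on high-fat diet with water ad libitum, dosed by gavage once daily for 21 days (1 or 5 mg/kg test; rosiglitazone 10 mg/kg); female C57BL/6J mice as normal controls. Blood collected at study end. Serum lipids, insulin and glucose measured per cited method. ISI calculated from fasting blood glucose and fasting insulin. Mean ± SEM, n = 7-8.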

Mus musculus [9] = assay: Decrease in hepatocyte hypertrophy in KK-Ay diabetic mouse model at 5 mg/kg/day administered via oral gavage once daily for 21 days by haematoxylin and eosin staining based microscopic or morphometric method; type: functional, organism-based
In short: (§3)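 At study end, liver and abdominal white adipose tissue were fixed in 10% formaldehyde PBS (pH 7.4), paraffin-embedded, sectioned and stained with haematoxylin/eosin. Sections were assessed by microscopy or morphometry at 20×.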

Mus musculus [10] = assay: Acute toxicity in mouse assessed as effect on physical activity up to 3 g/kg, po up to 14 days; details: in vivo, 336 h
Mus musculus [11] = assay: Hypolipidemic activity in KK-Ay diabetic mouse model assessed as reduction in serum triglyceride level at 1 to 5 mg/kg/day administered via oral gavage once daily for 21 days; type: functional, organism-based
In short: as §2

Mus musculus [12] = assay: Decrease in size of adipocytes in abdominal white adipose tissue in KK-Ay diabetic mouse model at 5 mg/kg/day administered via oral gavage once daily for 21 days by haematoxylin and eosin staining based microscopic or morphometric method; type: functional, organism-based
In short: as §3

[13] = target: Sucrase-isomaltase, intestinal (Rattus norvegicus, UniProt P23739); assay: Inhibition of sucrase in rat small intestinal mucosa assessed as reduction in glucose production using sucrose as substrate measured after 40 mins by glucose oxidase assay
Sequence of Sucrase-isomaltase, intestinal (P23739 1-1013 limits assumed): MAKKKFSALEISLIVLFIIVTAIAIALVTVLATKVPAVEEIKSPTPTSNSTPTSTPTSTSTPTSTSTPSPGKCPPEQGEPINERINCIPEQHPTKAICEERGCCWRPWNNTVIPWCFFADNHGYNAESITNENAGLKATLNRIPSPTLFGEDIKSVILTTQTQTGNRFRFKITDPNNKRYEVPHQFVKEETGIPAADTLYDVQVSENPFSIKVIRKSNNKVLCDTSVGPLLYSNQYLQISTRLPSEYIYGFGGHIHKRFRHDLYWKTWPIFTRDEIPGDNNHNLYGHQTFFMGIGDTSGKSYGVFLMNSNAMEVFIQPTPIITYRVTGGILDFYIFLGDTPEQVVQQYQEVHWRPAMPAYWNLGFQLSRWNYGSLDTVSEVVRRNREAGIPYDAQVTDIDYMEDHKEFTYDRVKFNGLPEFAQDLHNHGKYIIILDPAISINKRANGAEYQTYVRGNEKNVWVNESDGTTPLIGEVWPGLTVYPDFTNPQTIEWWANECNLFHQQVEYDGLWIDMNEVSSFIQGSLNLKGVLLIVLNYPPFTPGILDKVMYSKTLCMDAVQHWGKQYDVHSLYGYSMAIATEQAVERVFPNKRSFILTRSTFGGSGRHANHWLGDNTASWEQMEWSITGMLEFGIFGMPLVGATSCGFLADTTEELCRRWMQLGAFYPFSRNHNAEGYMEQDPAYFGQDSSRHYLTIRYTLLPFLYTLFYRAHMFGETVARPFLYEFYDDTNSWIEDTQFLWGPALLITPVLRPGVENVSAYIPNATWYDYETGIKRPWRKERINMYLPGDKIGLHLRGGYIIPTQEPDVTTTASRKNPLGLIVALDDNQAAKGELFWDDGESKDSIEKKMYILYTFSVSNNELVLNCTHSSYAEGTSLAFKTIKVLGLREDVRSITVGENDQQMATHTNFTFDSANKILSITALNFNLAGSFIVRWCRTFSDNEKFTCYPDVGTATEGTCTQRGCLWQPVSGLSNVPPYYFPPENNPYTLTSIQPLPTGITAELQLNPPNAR
Sequence of Sucrase-isomaltase, intestinal (P23739 1014-1841 limits assumed): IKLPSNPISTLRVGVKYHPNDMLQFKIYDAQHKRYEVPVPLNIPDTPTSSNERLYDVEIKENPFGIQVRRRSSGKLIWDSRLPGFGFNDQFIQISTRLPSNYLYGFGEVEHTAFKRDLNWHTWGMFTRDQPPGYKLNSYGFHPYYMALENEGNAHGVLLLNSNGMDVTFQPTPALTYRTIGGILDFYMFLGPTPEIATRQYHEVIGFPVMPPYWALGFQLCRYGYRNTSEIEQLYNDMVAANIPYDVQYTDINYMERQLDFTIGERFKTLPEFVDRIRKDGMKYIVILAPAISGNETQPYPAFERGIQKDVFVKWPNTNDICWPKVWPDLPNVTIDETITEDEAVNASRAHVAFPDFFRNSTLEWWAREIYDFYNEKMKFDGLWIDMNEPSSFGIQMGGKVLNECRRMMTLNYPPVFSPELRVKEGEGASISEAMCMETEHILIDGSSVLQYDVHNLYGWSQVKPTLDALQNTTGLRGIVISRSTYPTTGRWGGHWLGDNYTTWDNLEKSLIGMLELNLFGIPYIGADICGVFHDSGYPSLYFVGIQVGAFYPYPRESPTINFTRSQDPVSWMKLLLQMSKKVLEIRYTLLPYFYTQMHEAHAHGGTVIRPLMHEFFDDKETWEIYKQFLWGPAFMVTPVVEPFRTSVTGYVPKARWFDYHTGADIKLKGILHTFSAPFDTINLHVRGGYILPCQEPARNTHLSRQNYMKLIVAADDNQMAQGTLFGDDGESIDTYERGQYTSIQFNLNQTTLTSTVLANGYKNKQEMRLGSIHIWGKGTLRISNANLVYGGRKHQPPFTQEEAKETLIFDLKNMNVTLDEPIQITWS
In short: as §1

Mus musculus [14] = assay: Acute toxicity in mouse assessed as changes in nature of stool up to 3 g/kg, po up to 14 days; details: in vivo, 336 h
Saccharomyces cerevisiae = assay: Non-competitive inhibition of baker's yeast alpha-glucosidase using varying levels of p-nitrophenyl alpha-D-glucopyranoside as substrate preincubated for 10 mins followed by substrate addition measured for 15 mins by Lineweaver-Burk plot analysis
In short: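 Kinetics with inhibitor at 0.3 to 1 μM against α-glucosidase. pNPG at 2, 4, 6 and 8 μM. Initial velocities measured with and without inhibitor, and inhibition type assigned from Michaelis-Menten and Lineweaver-Burk plots.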

Mus musculus [15] = assay: Hypoglycemic activity in KK-Ay diabetic mouse model assessed as increase in liver hepatic glycogen level at 1 to 5 mg/kg/day administered via oral gavage once daily for 4 weeks; type: functional, organism-based
Mus musculus [16] = assay: Decrease in serum AST level in KK-Ay diabetic mouse model at 1 to 5 mg/kg/day administered via oral gavage once daily for 21 days; type: functional, organism-based
In short: as §2

[17] = target: T1, 3-hydroxy-3-methylglutaryl-coenzyme A reductase (Sus scrofa) (UniProt Q1W675); assay: (§4) Inhibition of HMG-CoA reductase in pig liver microsomes using HMG-CoA as substrate preincubated for 5 mins followed by NADPH addition measured after 15 mins by colorimetric method
T1 sequence (whole entry): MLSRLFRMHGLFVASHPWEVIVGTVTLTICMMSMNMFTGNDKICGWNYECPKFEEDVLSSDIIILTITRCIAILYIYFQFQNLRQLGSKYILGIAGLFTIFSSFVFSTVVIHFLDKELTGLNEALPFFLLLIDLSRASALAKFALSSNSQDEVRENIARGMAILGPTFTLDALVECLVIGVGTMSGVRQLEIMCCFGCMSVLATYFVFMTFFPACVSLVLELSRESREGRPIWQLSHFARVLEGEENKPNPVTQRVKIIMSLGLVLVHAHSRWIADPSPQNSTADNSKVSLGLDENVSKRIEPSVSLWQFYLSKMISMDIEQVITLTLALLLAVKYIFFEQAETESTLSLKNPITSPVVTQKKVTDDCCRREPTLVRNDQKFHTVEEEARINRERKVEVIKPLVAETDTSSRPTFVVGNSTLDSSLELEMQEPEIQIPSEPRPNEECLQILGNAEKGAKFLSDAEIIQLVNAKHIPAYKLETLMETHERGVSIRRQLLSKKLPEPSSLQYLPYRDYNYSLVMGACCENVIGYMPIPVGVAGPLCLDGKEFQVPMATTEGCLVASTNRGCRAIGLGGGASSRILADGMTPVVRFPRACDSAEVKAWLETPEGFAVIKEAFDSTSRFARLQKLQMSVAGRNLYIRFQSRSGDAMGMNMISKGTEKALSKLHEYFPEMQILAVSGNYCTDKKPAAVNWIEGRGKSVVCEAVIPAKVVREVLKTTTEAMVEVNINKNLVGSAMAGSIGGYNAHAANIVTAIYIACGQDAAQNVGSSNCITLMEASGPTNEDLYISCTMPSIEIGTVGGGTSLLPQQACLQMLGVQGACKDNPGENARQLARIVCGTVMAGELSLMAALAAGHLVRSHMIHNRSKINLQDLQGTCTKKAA
In short: (§5)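 HMG-CoA reductase activity followed by absorbance at 340 nm. Blank had potassium phosphate buffer instead of enzyme, and control had buffer instead of compound. Percent inhibition calculated from blank-corrected OD.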

[18] = target: T2, 3-hydroxy-3-methylglutaryl-coenzyme A reductase (Sus scrofa, UniProt Q1W675); assay: as §4
T2 sequence (Q1W675 whole entry): T1 sequence (whole entry)
In short: as §5

Structure (SMILES): CC(C)=CCC/C(C)=C/CCC1=C[C@H](c2cc(O)ccc2O)OC1=O
- Activity (Mus musculus [1]): Non-Toxic
- Activity (Mus musculus [2]): Non-Toxic
- Activity (Mus musculus [3]): Non-Toxic
- Activity (Mus musculus [4]): Active
- Activity (Mus musculus [5]): Toxic
- Activity (Mus musculus [6]): Non-Toxic
- IC50 [7]: 0.4 µM
- Activity (Mus musculus [8]): Active
- Activity (Mus musculus [9]): Active
- Activity (Mus musculus [10]): Non-Toxic
- Activity (Mus musculus [11]): Active
- Activity (Mus musculus [12]): Active
- IC50 [13]: 67.6 µM
- Activity (Mus musculus [14]): Non-Toxic
- inhibition (Saccharomyces cerevisiae): Active
- Activity (Mus musculus [15]): Active
- Activity (Mus musculus [16]): Active
- inhibition [17]: Dose-dependent effect
- IC50 [18]: 12.3 µM
